Consider five compounds from paper PMC4332549 (ChemMedChem, 2012).

Molecules are shown by their SMILES. Square brackets hold non-standard residues; d marks the D form. Peptide text beside a SMILES is read from it. * marks the point of attachment. Palmitoyl = CCCCCCCCCCCCCCCC(=O)*; Ahp = NCCCCCCC(=O)O; Ahx = NCCCCCC(=O)O; Sar = CNCC(=O)O A value given as a limit tells only on which side of the number the result lay.

Data set [1] is described as follows: Rat serum stability. The data set is classed as in vitro ADME. In outline: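 Male Sprague-Dawley rat trunk-blood serum, kept at −80 °C and used within 3 months. 10 μg peptide in 1 mL pre-warmed 25% serum in 0.1 M Tris-HCl pH 7.5 at 37 °C. Sampled at 0, 30 min, 1, 2, 4 and 8 h, quenched with TCA/isopropanol at −20 °C for 20 min, then centrifuged. Intact peptide measured by reverse-phase HPLC; t1/2 fitted from ≥3 independent time-courses.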

Data set [2] concerns the target T1, hGAL1 (human galanin receptor GalR1) (Homo sapiens, UniProt P47211).
T1 sequence (P47211 1-349): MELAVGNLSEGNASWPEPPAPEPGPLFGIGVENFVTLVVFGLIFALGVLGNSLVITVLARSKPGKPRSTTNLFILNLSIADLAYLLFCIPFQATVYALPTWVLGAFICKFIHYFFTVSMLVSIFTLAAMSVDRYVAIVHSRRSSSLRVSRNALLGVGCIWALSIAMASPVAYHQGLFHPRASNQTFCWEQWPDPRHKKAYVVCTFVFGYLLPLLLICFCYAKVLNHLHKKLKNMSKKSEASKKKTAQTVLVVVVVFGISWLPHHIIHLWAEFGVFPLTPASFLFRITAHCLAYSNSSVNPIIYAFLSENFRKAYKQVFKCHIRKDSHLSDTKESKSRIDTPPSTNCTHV
The experiment in a line: Competitive binding assay, Eu-labeled galanin, time-resolved fluorescence.

The conditions of data set [3]: octanol-water log D, shake-flask / HPLC; cited from earlier work.
Data set [4] addresses T2, hGAL2 (human galanin receptor GalR2) (Homo sapiens, UniProt O43603).
T2 sequence (O43603 1-387): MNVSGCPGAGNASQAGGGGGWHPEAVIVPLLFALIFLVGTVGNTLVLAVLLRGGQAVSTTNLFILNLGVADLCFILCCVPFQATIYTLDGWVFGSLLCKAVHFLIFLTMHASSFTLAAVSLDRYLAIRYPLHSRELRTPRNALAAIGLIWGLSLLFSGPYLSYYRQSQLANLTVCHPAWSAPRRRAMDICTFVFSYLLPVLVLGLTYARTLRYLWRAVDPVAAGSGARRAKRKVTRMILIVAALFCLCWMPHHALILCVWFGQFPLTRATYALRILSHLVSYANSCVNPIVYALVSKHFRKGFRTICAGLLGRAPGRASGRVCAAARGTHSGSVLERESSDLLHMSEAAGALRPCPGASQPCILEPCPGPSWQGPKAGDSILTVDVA
Briefly: Competitive binding assay, Eu-labeled galanin, time-resolved fluorescence.

Take `CCCCCCCCCCCCCCCC(=O)NCCCC[C@H](NC(=O)[C@@H](CCCCN)NC(=O)[C@@H](CCCCN)NC(=O)CCCCCCNC(=O)[C@H](Cc1ccc(O)cc1)NC(=O)CNC(=O)[C@H](C)NC(=O)[C@H](CO)NC(=O)[C@H](CC(N)=O)NC(=O)[C@H](CC(C)C)NC(=O)[C@@H](NC(=O)[C@H](Cc1c[nH]c2ccccc12)NC(=O)CNC)[C@@H](C)O)C(=O)N[C@H](CCCCN)C(N)=O` [D-Gal(7-Ahp)-B2] (H-[Sar]WTLNSAGY[Ahp][dK][dK]K(Palmitoyl)[dK]-NH2): in data set [1] (male, Sprague-Dawley, rat, 25% rat serum, pH 7.5), the half-life – broadly, the time in which the quantity being followed falls by half – at 10 µg/mL is > 10 h.
In the case of `CCCCCCCCCCCCCCCC(=O)NCCCC[C@H](NC(=O)[C@@H](CCCCN)NC(=O)[C@@H](CCCCN)NC(=O)[C@H](Cc1ccc(O)cc1)NC(=O)CNC(=O)[C@H](C)NC(=O)[C@H](CO)NC(=O)[C@H](CC(N)=O)NC(=O)[C@H](CC(C)C)NC(=O)[C@@H](NC(=O)[C@H](Cc1c[nH]c2ccccc12)NC(=O)CNC)[C@@H](C)O)C(=O)N[C@H](CCCCN)C(N)=O` [D-[des-LLGP]Gal-B2] (H-[Sar]WTLNSAGY[dK][dK]K(Palmitoyl)[dK]-NH2), in data set [2], the Ki (usually the dissociation constant of the complex between target and ligand, obtained from inhibition or displacement) is ≥ 30 µM.
Regarding `CCCCCCCCCCCCCCCC(=O)NCCCC[C@H](NC(=O)[C@H](CCCCN)NC(=O)[C@H](CCCCN)NC(=O)[C@@H]1CCCN1C(=O)CNC(=O)[C@H](CC(C)C)NC(=O)[C@H](CC(C)C)NC(=O)[C@H](Cc1ccc(O)cc1)NC(=O)CNC(=O)[C@H](C)NC(=O)[C@H](CO)NC(=O)[C@H](CC(N)=O)NC(=O)[C@H](CC(C)C)NC(=O)[C@@H](NC(=O)[C@H](Cc1c[nH]c2ccccc12)NC(=O)CNC)[C@@H](C)O)C(=O)N[C@@H](CCCCN)C(N)=O` [Gal-B2], in data set [1] (rat serum), the “increase of t1/2 compared to Gal(1-16)” value is listed as 80 fold. The log D (as a rule, lipophilicity at a set pH, counting ionised and neutral species) in data set [3] is given as 1.24.
`CCCCCCCCCCCCCCCC(=O)NCCCC[C@H](NC(=O)[C@H](CCCCN)NC(=O)[C@H](CCCCN)NC(=O)CCCCCNC(=O)[C@H](Cc1ccc(O)cc1)NC(=O)CNC(=O)[C@H](C)NC(=O)[C@H](CO)NC(=O)[C@H](CC(N)=O)NC(=O)[C@H](CC(C)C)NC(=O)[C@@H](NC(=O)[C@H](Cc1c[nH]c2ccccc12)NC(=O)CNC)[C@@H](C)O)C(=O)N[C@@H](CCCCN)C(N)=O` [L-Gal(6-Ahx)-B2] (H-[Sar]WTLNSAGY[Ahx]KKK(Palmitoyl)K-NH2) came in with a Ki in data set [2] of 1.17 ± 0.3 µM.
In the case of `CCCCCCCCCCCCCCCC(=O)NCCCC[C@H](NC(=O)[C@H](CCCCN)NC(=O)[C@H](CCCCN)NC(=O)[C@H](Cc1ccc(O)cc1)NC(=O)CNC(=O)[C@H](C)NC(=O)[C@H](CO)NC(=O)[C@H](CC(N)=O)NC(=O)[C@H](CC(C)C)NC(=O)[C@@H](NC(=O)[C@H](Cc1c[nH]c2ccccc12)NC(=O)CNC)[C@@H](C)O)C(=O)N[C@@H](CCCCN)C(N)=O` [[des-LLGP]Gal-B2] (H-[Sar]WTLNSAGYKKK(Palmitoyl)K-NH2), the Ki was 27.4 µM in data set [4] and ≥ 30 µM in data set [2].
